Holding throughout (format): functional
For experiment [1], the system named is Enterococcus faecium. In words: Antimicrobial activity against vancomycin-resistant Enterococcus faecium 379 NC12204 after 18 hrs by broth dilution method. The following applies: Enterococcus faecium, 379, 18 h. A digest of the protocol:
(§1)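 MIC by broth dilution following NCCLS recommendations, Mueller-Hinton II medium; inoculum 5 × 10^5 cfu/mL; antibiotic range 128-0.0625 µg/mL; microtiter plates incubated 18 h at 35 °C in ambient air; MIC read after incubation.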

In experiment [2] the test system is Staphylococcus aureus. Kind of experiment: Antimicrobial activity against Staphylococcus aureus 375 ATCC 3538p after 18 hrs by broth dilution method. The following applies: Staphylococcus aureus, 375, 18 h. The gist of the method:
(§2)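 MIC by broth dilution per NCCLS recommendations in Mueller-Hinton II medium. Inoculum 5 × 10^5 cfu/mL, antibiotic concentrations 128-0.0625 µg/mL. Microtiter plates incubated 18 h at 35 °C in ambient air. MIC read at end of incubation.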
A general note: In broth dilution the organism is exposed to a series of concentrations in liquid medium.

The test system of experiment [3] is Escherichia coli. In words: Antimicrobial activity against Escherichia coli 442 GC4559 after 18 hrs by broth dilution method. The conditions noted are these: Escherichia coli, 442, 18 h. A digest of the protocol:
as §2

Experiment [4] concerns Enterococcus faecium. In words: Antimicrobial activity against Enterococcus faecium 436 ID3151 after 18 hrs by broth dilution method. The following applies: Enterococcus faecium, 436, 18 h. The gist of the method: as §2
Experiment [5] relates to Escherichia coli. In words: Antimicrobial activity against Escherichia coli 389 GC4560 expressing imp after 18 hrs by broth dilution method. The following applies: Escherichia coli, 389, 18 h. The gist of the method: as §2
The next experiment relates to Candida albicans. Kind of experiment: Antimicrobial activity against Candida albicans 54 CA300 after 18 hrs by broth dilution method. The conditions noted are these: Candida albicans, 54, 18 h. A digest of the protocol: as §2
The subject of experiment [6] is Staphylococcus aureus. Kind of experiment: Antimicrobial activity against methicillin-resistant Staphylococcus aureus 310 SSC8224 after 18 hrs by broth dilution method. The conditions noted are these: Staphylococcus aureus, 310, 18 h. A digest of the protocol:
as §1

Converted amounts (≈) assume the structure as drawn. Some results are limits rather than exact numbers.

For `CC(C)=CCC/C(C)=C/CC/C(C)=C/CN1C(=O)c2cc(F)cc(O)c2Nc2c(O)cc(O)cc21`, the MIC in the experiment on Enterococcus faecium [1] was 16 µg/mL (≈ 33.3 µM); against Staphylococcus aureus [2], 16 µg/mL (≈ 33.3 µM); in the experiment on Escherichia coli [3] it was > 128 µg/mL; in the experiment on Enterococcus faecium [4], 32 µg/mL (≈ 66.6 µM); against Escherichia coli [5], > 128 µg/mL; in the experiment with Candida albicans, > 128 µg/mL. Moreover, the MIC in the experiment with Staphylococcus aureus [6] came to 8 µg/mL (≈ 16.6 µM).

Take `CC(C)=CCC/C(C)=C/CC/C(C)=C/CN1C(=O)c2ccc(F)c(O)c2Nc2c(O)cc(O)cc21`: the MIC in the experiment with Enterococcus faecium [1] was 32 µg/mL (≈ 66.6 µM); with Staphylococcus aureus [2] it was 32 µg/mL (≈ 66.6 µM); against Escherichia coli [3], > 128 µg/mL; with Enterococcus faecium [4], 32 µg/mL (≈ 66.6 µM); with Escherichia coli [5], > 128 µg/mL; in the experiment on Candida albicans, > 128 µg/mL. Moreover, the MIC in the experiment with Staphylococcus aureus [6] is 16 µg/mL (≈ 33.3 µM).

As to `CC(C)=CCC/C(C)=C/CC/C(C)=C/CN1C(=O)c2cccc(O)c2Nc2c(O)cc(O)cc21` [DIAZEPINOMICIN], the MIC is 32 µg/mL (≈ 69.2 µM) with Enterococcus faecium [1]; 16 µg/mL (≈ 34.6 µM) with Staphylococcus aureus [2]; > 128 µg/mL against Escherichia coli [3]; 64 µg/mL (≈ 138 µM) against Enterococcus faecium [4]; > 128 µg/mL with Escherichia coli [5]; > 128 µg/mL with Candida albicans. The compound further had an MIC against Staphylococcus aureus [6] of 8 µg/mL (≈ 17.3 µM).

Broadly, the MIC is the smallest concentration in the dilution series that meets the test's criterion for growth inhibition. The low end stands for inhibition by little substance, the high end for a need for much substance.
